Assay results as given in ChEMBL document CHEMBL1144103, “Biologically active secondary metabolites from fungi. 12.(1) oidiolactones A-F, labdane diterpene derivatives isolated from oidiodendron truncata” (1999).

Tests used:
Type in all cases: functional
[1] = system: Aspergillus pseudoglaucus; assay: Antifungal activity against Eurotium repens at 10 mg/mL by agar diffusion test; settings: read-out: IZ
Outline: (§1)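 Agar diffusion test. Activity is scored on a 1-4 scale by the radius of the inhibition zone: 1-10 mm = 1, 10-20 mm = 2, 20-30 mm = 3, 30-40 mm = 4.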

Microbotryum violaceum = assay: Antifungal activity against Ustilago violacea at 10 mg/mL by agar diffusion test; settings: read-out: IZ; outline: as §1
Escherichia coli = assay: Antibacterial activity against Escherichia coli at 10 mg/mL by agar diffusion test; settings: read-out: IZ; outline: as §1
[Chlorella] fusca = Herbicidal activity against Chlorella fusca at 10 mg/mL by agar diffusion test; settings: Scenedesmus fuscus; read-out: IZ; outline: as §1
Mycotypha microspora = assay: Antifungal activity against Mycotypha microspora at 10 mg/mL by agar diffusion test; settings: read-out: IZ; outline: as §1
Priestia megaterium = assay: Antibacterial activity against Bacillus megaterium at 10 mg/mL by agar diffusion test; settings: read-out: IZ; outline: as §1
Lepidium sativum = assay: Herbicidal activity against Lepidium sativum assessed as growth inhibition at 10 mg/mL relative to control
Lemna minor = assay: Herbicidal activity against Lemna minor assessed as growth inhibition at 10 mg/mL after 1 and 6 days relative to control
Outline: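 Lemna minor growth inhibition. 10 mg of sample is dissolved in 0.05 mL MeOH plus 0.05 mL acetone and added to 10 mL test medium (growth medium without sucrose) in 5 cm Petri dishes, each holding 15 plants. Plants are scored after 1 and 6 days.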

| SMILES | zone of inhibition at 10000 µg/mL [1] | zone of inhibition at 10000 µg/mL (Microbotryum violaceum) | zone of inhibition at 10000 µg/mL (Escherichia coli) | zone of inhibition at 10000 µg/mL ([Chlorella] fusca) | zone of inhibition at 10000 µg/mL (Mycotypha microspora) | zone of inhibition at 10000 µg/mL (Priestia megaterium) | inhibition at 10000 µg/mL (Lepidium sativum) | inhibition at 10000 µg/mL (Lemna minor) |
| --- | --- | --- | --- | --- | --- | --- | --- | --- |
| C[C@]12CCC[C@](C)(C(=O)O)[C@@H]1C=C[C@]1(O)COC(=O)C[C@H]21 [OIDIOLACTONE E] | 1 mm | 1 mm | 0 mm | 1 mm | 0 mm | 0 mm |  |  |
| CO[C@H]1OC(=O)C=C2[C@@]13O[C@@H]3[C@H]1OC(=O)[C@@]3(C)CCC[C@@]2(C)[C@@H]13 | 1 mm | 10 mm | 0 mm | 10 mm | 1 mm | 1 mm | 100% | > 90% |
| CO[C@H]1OC(=O)C=C2C1=C[C@H]1OC(=O)[C@@]3(C)CCC[C@@]2(C)[C@@H]13 |  | 30 mm |  | 20 mm |  | 1 mm |  |  |
| C[C@@]12CCC[C@]3(C)C4=CC(=O)O[C@@H](O)[C@]45O[C@@H]5[C@@H](OC1=O)[C@@H]23 [OIDIOLACTONE D] | 1 mm | 1 mm | 0 mm | 1 mm | 1 mm | 0 mm |  |  |
